Results reported in ChEMBL document CHEMBL1125326, “Potent gonadotropin releasing hormone antagonists with low histamine-releasing activity” (J Med Chem, 1992).
In brackets after ≈: the same amount, converted by molar mass. Non-standard residues stand in square brackets, D forms with d. Residues, ends and D or L forms follow the SMILES beside them. d(hArg(Et2)) = CCN=C(NCC)NCCCC[C@@H](N)C(=O)O; dPhe(4-Cl) = N[C@H](Cc1ccc(Cl)cc1)C(=O)O; d2Nal = N[C@H](Cc1ccc2ccccc2c1)C(=O)O

Tests used:
Rattus norvegicus [1] = organism: Rattus norvegicus; experiment: Evaluated for the release of histamine in rats (based on 10 animals per dose group); format: functional, organism-based
Rattus norvegicus [2] = experiment: Evaluated for the anti-ovulatory activity (rats were injected subcutaneously at noon on proestrus); format: functional
Method in brief: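 Female rats with at least two consecutive normal 4-day cycles, confirmed by vaginal lavage cytology, were dosed once s.c. at noon on proestrus in 50% propylene glycol/0.9% saline. On the morning of expected estrus, the oviducts were examined for ovulated eggs, which were counted. The effective dose came from % females ovulating plotted against log dose, usually with ≥3 dose groups (10 rats per group total).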

Structure (SMILES)	EC50 (Rattus norvegicus [1]) [µg/mL]	ED50 (Rattus norvegicus [2]) [µg]
CC/N=C(\NCC)NCCCC[C@H](NC(=O)[C@H](CC(C)C)NC(=O)[C@@H](Cc1cccnc1)NC(=O)[C@H](CCCN=C(N)N)NC(=O)[C@H](CO)NC(=O)[C@@H](Cc1cccnc1)NC(=O)[C@@H](Cc1ccc(Cl)cc1)NC(=O)[C@@H](Cc1ccc2ccccc2c1)NC(C)=O)C(=O)N1CCC[C@H]1C(=O)N[C@H](C)C(N)=O	23.6 (≈ 15.9 µM)	0.425
CC(=O)N[C@H](Cc1ccc2ccccc2c1)C(=O)N[C@H](Cc1ccc(Cl)cc1)C(=O)N[C@H](Cc1c[nH]c2ccccc12)C(=O)N[C@@H](CO)C(=O)N[C@@H](Cc1ccc(O)cc1)C(=O)N[C@H](CCCCNC1=NCCCN1)C(=O)N[C@@H](CC(C)C)C(=O)N[C@@H](CCCCN=C(N)N)C(=O)N1CCC[C@H]1C(=O)N[C@H](C)C(N)=O	0.41 (≈ 0.267 µM)	0.56
CC/N=C(\NCC)NCCCC[C@@H](NC(=O)[C@H](Cc1ccc(O)cc1)NC(=O)[C@H](CO)NC(=O)[C@@H](Cc1cccnc1)NC(=O)[C@@H](Cc1ccc(Cl)cc1)NC(=O)[C@@H](Cc1ccc2ccccc2c1)NC(C)=O)C(=O)N[C@@H](Cc1ccccc1)C(=O)N[C@@H](CCCN=C(N)N)C(=O)N1CCC[C@H]1C(=O)N[C@H](C)C(N)=O	< 0.01	0.5
CC(=O)N[C@H](Cc1ccc2ccccc2c1)C(=O)N[C@H](Cc1ccc(Cl)cc1)C(=O)N[C@H](Cc1cccnc1)C(=O)N[C@@H](CO)C(=O)N[C@@H](Cc1ccc(O)cc1)C(=O)N[C@H](Cc1cccnc1)C(=O)N[C@@H](CC(C)C)C(=O)N[C@@H](CCCCNC1=NCCCN1)C(=O)N1CCC[C@H]1C(=O)N[C@H](C)C(N)=O	20 (≈ 13.5 µM)	0.68
CC(=O)N[C@H](Cc1ccc2ccccc2c1)C(=O)N[C@H](Cc1ccc(Cl)cc1)C(=O)N[C@H](Cc1cccnc1)C(=O)N[C@@H](CO)C(=O)N[C@@H](CCCN=C(N)N)C(=O)N[C@H](Cc1cccnc1)C(=O)N[C@@H](CC(C)C)C(=O)N[C@@H](CCCCNC1=NCCCN1)C(=O)N1CCC[C@H]1C(=O)N[C@H](C)C(N)=O	1.5 (≈ 1.02 µM)	0.295
CCCC/N=C(\N)NCCCC[C@H](NC(=O)[C@H](CC(C)C)NC(=O)[C@@H](CCCCN/C(N)=N/CCCC)NC(=O)[C@H](Cc1ccc(O)cc1)NC(=O)[C@H](CO)NC(=O)[C@@H](Cc1cccnc1)NC(=O)[C@@H](Cc1ccc(Cl)cc1)NC(=O)[C@@H](Cc1ccc2ccccc2c1)NC(C)=O)C(=O)N1CCC[C@H]1C(=O)N[C@H](C)C(N)=O	0.64 (≈ 0.408 µM)	~0.9
CC(=O)N[C@H](Cc1ccc2ccccc2c1)C(=O)N[C@H](Cc1ccc(Cl)cc1)C(=O)N[C@H](Cc1c[nH]c2ccccc12)C(=O)N[C@@H](CO)C(=O)N[C@@H](CCCN=C(N)N)C(=O)N[C@H](Cc1c[nH]c2ccccc12)C(=O)N[C@@H](CC(C)C)C(=O)N[C@@H](CCCCNC1=NCCCN1)C(=O)N1CCC[C@H]1C(=O)N[C@H](C)C(N)=O	0.81 (≈ 0.524 µM)	>2
CC(=O)N[C@H](Cc1ccc2ccccc2c1)C(=O)N[C@H](Cc1ccc(Cl)cc1)C(=O)N[C@H](Cc1cccnc1)C(=O)N[C@@H](CO)C(=O)N[C@@H](CCCCN=C(NCC(F)(F)F)NCC(F)(F)F)C(=O)N[C@H](Cc1ccc(O)cc1)C(=O)N[C@@H](CC(C)C)C(=O)N[C@@H](CCCCN=C(NCC(F)(F)F)NCC(F)(F)F)C(=O)N1CCC[C@H]1C(=O)N[C@H](C)C(N)=O	53 (≈ 29.7 µM)	1.15
CC(=O)N[C@H](Cc1ccc2ccccc2c1)C(=O)N[C@H](Cc1ccc(F)cc1)C(=O)N[C@H](Cc1cccnc1)C(=O)N[C@@H](CO)C(=O)N[C@@H](CCCN=C(N)N)C(=O)N[C@H](Cc1cccnc1)C(=O)N[C@@H](CC(C)C)C(=O)N[C@@H](CCCCNC1=NCCCN1)C(=O)N1CCC[C@H]1C(=O)N[C@H](C)C(N)=O	6.2 (≈ 4.27 µM)	0.5
CCNC(=NCCCC[C@@H](NC(=O)[C@H](Cc1ccc(O)cc1)NC(=O)[C@H](CO)NC(=O)[C@@H](Cc1c[nH]c2ccccc12)NC(=O)[C@@H](Cc1ccc(Cl)cc1)NC(=O)[C@@H](Cc1ccc2ccccc2c1)NC(C)=O)C(=O)N[C@@H](CC(C)C)C(=O)N[C@@H](CCCN=C(N)N)C(=O)N1CCC[C@H]1C(=O)N[C@H](C)C(N)=O)NCC (Ac-[d2Nal][dPhe(4-Cl)][dW]SY[d(hArg(Et2))]LRP[dA]-NH2)	0.18 (≈ 0.117 µM)	~0.6
CCCC/N=C(\N)NCCCC[C@H](NC(=O)[C@H](CC(C)C)NC(=O)[C@@H](Cc1c[nH]c2ccccc12)NC(=O)[C@H](Cc1ccc(O)cc1)NC(=O)[C@H](CO)NC(=O)[C@@H](Cc1c[nH]c2ccccc12)NC(=O)[C@@H](Cc1ccc(Cl)cc1)NC(=O)[C@@H](Cc1ccc2ccccc2c1)NC(C)=O)C(=O)N1CCC[C@H]1C(=O)N[C@H](C)C(N)=O	1.6 (≈ 1.02 µM)	~1.3
CCCC/N=C(/N)NCCCC[C@@H](NC(=O)[C@H](Cc1ccc(O)cc1)NC(=O)[C@H](CO)NC(=O)[C@@H](Cc1cccnc1)NC(=O)[C@@H](Cc1ccc(F)cc1)NC(=O)[C@@H](Cc1ccc2ccccc2c1)NC(C)=O)C(=O)N[C@@H](CC(C)C)C(=O)N[C@@H](CCCCN=C(NCC(F)(F)F)NCC(F)(F)F)C(=O)N1CCC[C@H]1C(=O)N[C@H](C)C(N)=O	59 (≈ 35.5 µM)	1
